In ChEMBL document CHEMBL2417499, “Structure-activity relationship studies of Niemann-Pick type C1-like 1 (NPC1L1) ligands identified by screening assay monitoring pharmacological chaperone effect” (Bioorg Med Chem, 2013) one finds Activity and EC50 data, which are given here for 33 compounds.

The structures appear in SMILES notation. pEC50: −log10 of the molar value. Calls of active or inactive are those of the source. No cut-off for these calls is given here.

The first data set relates to HEK293. Description: Cytotoxicity against HEK293 cells transfected with human GFP-tagged NPC1L1 L1072T/L1168I mutant. In kind it is cell-based.
Settings: not given
As for `CCN(CC)C(=O)CC[C@@H](C)[C@H]1CC[C@H]2[C@@H]3CC=C4C[C@@H](O)CC[C@]4(C)[C@H]3CC[C@]12C`, the Activity result is recorded as “Toxic”.

Test system in the next data set: not listed separately
Description: Binding affinity to human GFP-tagged NTD-deleted NPC1L1 L1072T/L1168I mutant expressed in HEK293 cells assessed as localization to plasma membrane after 24 hrs by fluorescence microscopic analysis. Format: cell-based.
Settings: not given
In a few lines:
(§1)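 HEK293 cells stably expressing the GFP-tagged construct (G418 0.4 mg/mL) were seeded at 6,000 cells/well in DMEM with 1% FBS on poly-lysine-coated glass. On day 2 they were treated for 24 h, final DMSO 0.1%. Cells were fixed in 3.7% formaldehyde and imaged at ×100. Across 25 images, cells were scored ER 0 to PM 1 and averaged as % plasma membrane localization. EC50 was taken from this score.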
Regarding `C[C@H](CCC(=O)N(C)C)[C@H]1CC[C@H]2[C@@H]3CC=C4C[C@@H](OC(N)=O)CC[C@]4(C)[C@H]3CC[C@]12C`, the pEC50 was less than 5.00. With `C[C@H](CCC(=O)N(C)C)[C@H]1CC[C@H]2[C@@H]3CC=C4C[C@@H](OC(=O)N5CCN(C)CC5)CC[C@]4(C)[C@H]3CC[C@]12C`, the pEC50 is less than 5.00. On to `CCCN(CCC)C(=O)O[C@H]1CC[C@@]2(C)C(=CC[C@H]3[C@@H]4CC[C@H]([C@H](C)CCC(=O)N(C)C)[C@@]4(C)CC[C@@H]32)C1`, for which the pEC50 was 5.10. As for `CCN(CC)C(=O)O[C@H]1CC[C@@]2(C)C(=CC[C@H]3[C@@H]4CC[C@H]([C@H](C)CCC(=O)N(C)C)[C@@]4(C)CC[C@@H]32)C1`, the negative-log EC50 (pEC50) was 5.38. With `C[C@H](CCC(=O)N(C)C)[C@H]1CC[C@H]2[C@@H]3CC=C4C[C@@H](OC(=O)N(C)C)CC[C@]4(C)[C@H]3CC[C@]12C`, the pEC50 is 5.33. Regarding `C[C@H](CCC(=O)N(C)C)[C@H]1CC[C@H]2[C@@H]3CC=C4C[C@@H](OC(=O)N5CCOCC5)CC[C@]4(C)[C@H]3CC[C@]12C`, the pEC50 was 5.21.

Another data set deals with HEK293. Description: Binding affinity to human GFP-tagged NPC1L1 L1072T/L1168I mutant expressed in HEK293 cells assessed as localization to endoplasmic reticulum and plasma membrane at 10 uM after 24 hrs by fluorescence microscopic analysis.
Settings: not given
In kind it is cell-based. In a few lines:
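HEK293 cells stably expressing NPC1L1-GFP mutant from a CMV promoter, kept under G418 (0.4 mg/mL). Seeded at 6,000 cells/well on poly-lysine-coated glass in DMEM with 1% FBS. Dosed next day in 0.1% DMSO final for 24 h, then fixed in 3.7% formaldehyde and imaged at ×100. Each cell in 25 images scored ER 0 to PM 1; mean reported as % plasma membrane localization.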
`CC(C)CC[C@@H](O)[C@@H](C)[C@H]1CC[C@H]2[C@@H]3CC=C4C[C@@H](O)CC[C@]4(C)[C@H]3CC[C@]12C`: the outcome was inactive. Still for that read-out and setting: next, `CC(C)CCC[C@@H](C)[C@H]1CC[C@H]2[C@@H]3CC=C4C[C@@H](O)CC[C@]4(C)[C@H]3CC[C@]12C`: “inactive”; `C[C@]12CC[C@H](O)CC1=CC[C@@H]1[C@@H]2CC[C@]2(C)C(=O)CC[C@@H]12`: “inactive”; `CC(C)CCC[C@](C)(O)[C@H]1CC[C@H]2[C@@H]3CC=C4C[C@@H](O)CC[C@]4(C)[C@H]3CC[C@@]21C`: “inactive”. For the compound `CC(C)CCC[C@@H](C)[C@H]1CC[C@H]2[C@@H]3CC=C4C[C@@H](O)CC[C@]4(CO)[C@H]3CC[C@]12C`, the outcome was inactive. Still for that read-out and setting: to `CC(C)CC[C@H](O)[C@@H](C)[C@H]1CC[C@H]2[C@@H]3CC=C4C[C@@H](O)CC[C@]4(C)[C@H]3CC[C@]12C` belongs “inactive”.

In a further data set the test system is HEK293. Description: Binding affinity to human GFP-tagged NPC1L1 L1072T/L1168I mutant expressed in HEK293 cells assessed as protein stabilization after 24 hrs by fluorescence assay. In kind it is cell-based.
Settings: not given
In outline:
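Stable HEK293 lines were grown to 70% confluency in phenol red-free medium in 12-well plates and exposed to vehicle or compound for 24 h. Supernatant GFP fluorescence was read and normalized to BCA total protein, n = 3.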
In the case of `CC(C)CCC[C@@H](C)[C@H]1CC[C@H]2[C@@H]3CC=C4C[C@@H](O)CC[C@]4(CO)[C@H]3CC[C@]12C`, the outcome was inactive.

In a further data set the target is T1, NPC intracellular cholesterol transporter 1 (Homo sapiens) (UniProt O15118).
T1 sequence (whole entry): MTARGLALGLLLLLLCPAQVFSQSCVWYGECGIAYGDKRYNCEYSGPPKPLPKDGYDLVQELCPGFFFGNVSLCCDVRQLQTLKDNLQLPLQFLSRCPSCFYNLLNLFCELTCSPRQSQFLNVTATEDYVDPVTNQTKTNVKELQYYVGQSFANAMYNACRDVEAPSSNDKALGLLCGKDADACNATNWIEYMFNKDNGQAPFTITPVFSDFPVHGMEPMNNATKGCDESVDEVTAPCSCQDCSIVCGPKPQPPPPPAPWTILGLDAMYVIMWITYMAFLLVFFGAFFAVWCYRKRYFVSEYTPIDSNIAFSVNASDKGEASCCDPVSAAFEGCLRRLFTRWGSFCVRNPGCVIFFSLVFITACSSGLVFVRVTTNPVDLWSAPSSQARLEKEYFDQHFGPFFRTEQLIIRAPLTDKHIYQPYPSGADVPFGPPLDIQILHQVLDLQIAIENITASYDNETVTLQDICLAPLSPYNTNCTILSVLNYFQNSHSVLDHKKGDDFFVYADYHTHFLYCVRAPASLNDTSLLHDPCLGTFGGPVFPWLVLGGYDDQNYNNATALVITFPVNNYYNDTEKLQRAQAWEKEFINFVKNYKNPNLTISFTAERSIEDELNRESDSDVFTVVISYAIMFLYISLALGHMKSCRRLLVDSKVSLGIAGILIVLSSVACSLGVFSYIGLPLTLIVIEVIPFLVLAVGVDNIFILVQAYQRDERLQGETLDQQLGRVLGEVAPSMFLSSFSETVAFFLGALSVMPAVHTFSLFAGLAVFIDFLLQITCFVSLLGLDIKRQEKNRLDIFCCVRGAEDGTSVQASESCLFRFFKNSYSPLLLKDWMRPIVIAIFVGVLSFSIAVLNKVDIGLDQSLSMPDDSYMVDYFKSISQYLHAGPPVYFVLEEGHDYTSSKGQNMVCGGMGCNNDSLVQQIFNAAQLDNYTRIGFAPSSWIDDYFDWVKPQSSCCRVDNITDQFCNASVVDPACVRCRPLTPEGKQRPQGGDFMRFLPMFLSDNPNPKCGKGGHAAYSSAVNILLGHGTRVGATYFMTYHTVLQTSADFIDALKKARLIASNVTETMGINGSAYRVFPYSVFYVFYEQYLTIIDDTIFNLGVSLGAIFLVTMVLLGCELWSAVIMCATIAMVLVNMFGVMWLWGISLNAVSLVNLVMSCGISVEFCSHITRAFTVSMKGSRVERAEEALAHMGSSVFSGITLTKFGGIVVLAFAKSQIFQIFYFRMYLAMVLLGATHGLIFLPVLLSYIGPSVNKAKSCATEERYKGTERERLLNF
Description: Binding affinity to NPC1 (unknown origin).
Settings: not given
Take `C[C@H](CCCC(C)(C)O)[C@H]1CC[C@H]2[C@@H]3CC=C4C[C@@H](O)CC[C@]4(C)[C@H]3CC[C@]12C`: the result was Active.

Consider `CC(C)CC[C@H](O)[C@@H](C)[C@H]1CC[C@H]2[C@@H]3CC=C4C[C@@H](O)CC[C@]4(C)[C@H]3CC[C@]12C`, for which the result was Active.

Test system in the next data set: not listed separately
Description: Binding affinity to human GFP-tagged NPC1L1 L1072T/L1168I mutant expressed in HEK293 cells assessed as localization to endoplasmic reticulum and plasma membrane after 24 hrs by fluorescence microscopic analysis. In kind it is cell-based.
Settings: not given
In a few lines: as §1
Turning to `C[C@H](CCCO)[C@H]1CC[C@H]2[C@@H]3CC=C4C[C@@H](O)CC[C@]4(C)[C@H]3CC[C@]12C`, the EC50 entry was “Not Active”.

Regarding `CC(C)CCC[C@@H](C)[C@H]1CC[C@H]2[C@@H]3CC=C4C[C@@H](OC(=O)N(CCO)CCO)CC[C@]4(C)[C@H]3CC[C@]12C`, the EC50 result is on record as “Not Active”.

The same data set, now with this note: read-out: EC50.
On to `C[C@H](CCC(=O)O)[C@H]1CC[C@H]2[C@@H]3CC=C4C[C@@H](O)CC[C@]4(C)[C@H]3CC[C@]12C`, for which the pEC50 was less than 5.00. In the case of `CC(C)CCC[C@@H](C)[C@H]1CC[C@H]2[C@@H]3C[C@@H](O)[C@H]4C[C@@H](O)CC[C@]4(C)[C@H]3CC[C@]12C`, the pEC50 is 5.01.

For `C[C@H](CCC(C)(C)O)[C@H]1CC[C@H]2[C@@H]3CC=C4C[C@@H](O)CC[C@]4(C)[C@H]3CC[C@]12C`, the pEC50 is less than 5.00. Consider `CNC(=O)CC[C@@H](C)[C@H]1CC[C@H]2[C@@H]3CC=C4C[C@@H](O)CC[C@]4(C)[C@H]3CC[C@]12C`, for which the pEC50 is less than 5.00. On the same count and under the same terms, next, `CC(C)CCC[C@@H](C)[C@H]1CC[C@H]2[C@@H]3[C@@H](O)C=C4C[C@@H](OC(=O)N(CCO)CCO)CC[C@]4(C)[C@H]3CC[C@]12C`: 5.70; `C[C@H](CCC(=O)N(C)C)[C@H]1CC[C@H]2[C@@H]3CC=C4C[C@@H](OC(N)=O)CC[C@]4(C)[C@H]3CC[C@]12C`: 5.07. Same read-out and setting: to `CC(C)CCC[C@@H](C)[C@H]1CC[C@H]2[C@@H]3C[C@H](O)[C@H]4C[C@@H](OC(=O)N(CCO)CCO)CC[C@]4(C)[C@H]3CC[C@]12C` belongs 5.96; to `C[C@H](CCC(N)=O)[C@H]1CC[C@H]2[C@@H]3CC=C4C[C@@H](O)CC[C@]4(C)[C@H]3CC[C@]12C`, less than 5.00.

For the compound `CC(C)CCC[C@@H](C)[C@H]1CC[C@H]2[C@@H]3CC(=O)[C@H]4C[C@@H](OC(=O)N(CCO)CCO)CC[C@]4(C)[C@H]3CC[C@]12C`, the pEC50 was 5.42.

For the compound `CC(C)CCC[C@@H](C)[C@H]1CC[C@H]2[C@@H]3CC(=O)[C@H]4C[C@@H](O)CC[C@]4(C)[C@H]3CC[C@]12C` [5alpha-CHOLESTAN-3beta-OL-6-ONE], the pEC50 is 5.55. Regarding `CC(C)CCC[C@@H](C)[C@H]1CC[C@H]2[C@@H]3C[C@@H](O)[C@H]4C[C@@H](OC(=O)N(CCO)CCO)CC[C@]4(C)[C@H]3CC[C@]12C`, the pEC50 was 5.70. Regarding `C[C@H](CCCC(C)(C)O)[C@H]1CC[C@H]2[C@@H]3CC=C4C[C@@H](O)CC[C@]4(C)[C@H]3CC[C@]12C`, the pEC50 is 5.64. For the compound `CC(C)CCC[C@@H](C)[C@H]1CC[C@H]2[C@@H]3C(=O)C=C4C[C@@H](O)CC[C@]4(C)[C@H]3CC[C@]12C` [7-OXOCHOLESTEROL], the pEC50 is 5.01. For `CC(C)CCC[C@@H](C)[C@H]1CC[C@H]2[C@@H]3C(=O)C=C4C[C@@H](OC(=O)N(CCO)CCO)CC[C@]4(C)[C@H]3CC[C@]12C`, the pEC50 was 5.42. For the compound `C[C@H](CCC(=O)N(C)C)[C@H]1CC[C@H]2[C@@H]3CC=C4C[C@@H](O)CC[C@]4(C)[C@H]3CC[C@]12C`, the pEC50 is 6.10.

Consider `C[C@H](CCC(=O)N(C)C)[C@H]1CC[C@H]2[C@@H]3CC=C4C[C@@H](OC(=O)N5CCN(C)CC5)CC[C@]4(C)[C@H]3CC[C@]12C`, for which the pEC50 was 5.54. For `CC(C)CCC[C@@H](C)[C@H]1CC[C@H]2[C@@H]3C[C@@H](O)[C@@]4(O)C[C@@H](OC(=O)N(CCO)CCO)CC[C@]4(C)[C@H]3CC[C@]12C`, the pEC50 was 5.09. As for `CC(C)CCC[C@@H](C)[C@H]1CC[C@H]2[C@@H]3C[C@H](O)[C@H]4C[C@@H](O)CC[C@]4(C)[C@H]3CC[C@]12C`, the pEC50 was 5.07. Take `CCCN(CCC)C(=O)O[C@H]1CC[C@@]2(C)C(=CC[C@H]3[C@@H]4CC[C@H]([C@H](C)CCC(=O)N(C)C)[C@@]4(C)CC[C@@H]32)C1`: the pEC50 is 5.52. Turning to `CCN(CC)C(=O)O[C@H]1CC[C@@]2(C)C(=CC[C@H]3[C@@H]4CC[C@H]([C@H](C)CCC(=O)N(C)C)[C@@]4(C)CC[C@@H]32)C1`, the pEC50 is 5.74. With `C[C@H](CCC(=O)N(C)C)[C@H]1CC[C@H]2[C@@H]3CC=C4C[C@@H](OC(=O)N(C)C)CC[C@]4(C)[C@H]3CC[C@]12C`, the pEC50 was 5.96. Turning to `C[C@H](CCC(=O)N(C)C)[C@H]1CC[C@H]2[C@@H]3CC=C4C[C@@H](OC(=O)N5CCOCC5)CC[C@]4(C)[C@H]3CC[C@]12C`, the pEC50 is 5.64. Regarding `CCCCN(CCCC)C(=O)CC[C@@H](C)[C@H]1CC[C@H]2[C@@H]3CC=C4C[C@@H](O)CC[C@]4(C)[C@H]3CC[C@]12C`, the negative logarithm of the EC50 (pEC50) is less than 5.52. As for `CC(C)CCC[C@@H](C)[C@H]1CC[C@H]2[C@@H]3[C@@H](O)C=C4C[C@@H](O)CC[C@]4(C)[C@H]3CC[C@]12C`, the pEC50 was 5.00.

What is called pEC50 is −log10 of the EC50, conventionally taken in molar units.
